Assay results reported in paper PMC9394215 (Journal for Immunotherapy of Cancer, 2022).

Experiments:
NTPDase3 = target: T1, NTPDase3 (Homo sapiens, UniProt O75355); experiment: Malachite green assay, NTPDase3 in COS-7 cell membranes; format: biochemical
T1 sequence (O75355 1-529): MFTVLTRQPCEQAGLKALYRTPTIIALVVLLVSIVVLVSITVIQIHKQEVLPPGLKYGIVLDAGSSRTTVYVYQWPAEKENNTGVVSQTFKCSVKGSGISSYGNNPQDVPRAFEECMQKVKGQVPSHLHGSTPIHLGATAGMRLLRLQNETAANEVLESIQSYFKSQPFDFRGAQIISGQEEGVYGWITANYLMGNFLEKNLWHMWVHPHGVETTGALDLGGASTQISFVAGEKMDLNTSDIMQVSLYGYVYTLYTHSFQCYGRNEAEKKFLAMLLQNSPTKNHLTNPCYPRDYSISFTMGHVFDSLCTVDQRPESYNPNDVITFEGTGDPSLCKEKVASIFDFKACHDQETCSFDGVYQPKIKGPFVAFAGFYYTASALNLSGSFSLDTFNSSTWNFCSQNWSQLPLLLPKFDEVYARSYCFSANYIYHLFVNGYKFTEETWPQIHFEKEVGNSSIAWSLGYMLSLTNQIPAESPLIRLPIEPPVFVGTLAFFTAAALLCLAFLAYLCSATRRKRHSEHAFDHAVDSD
How it was run: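 Human NTPDase2, -3 or -8 was expressed in COS-7 membranes (ca. 100 ng protein, adjusted for 10–20% substrate conversion). Enzyme was preincubated 5 min at 37°C with test compound (50 µM single point, or 0.1–300 µM for curves). It was then incubated 15 min at 37°C with 100 µM ATP in HEPES/CaCl2/MgCl2, pH 7.4, ≤2% DMSO. Malachite green absorbance at 600 nm was corrected by a denatured-enzyme blank; n=3.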

human PBMCs = experiment: HPLC assay of AMPase activity; format: cell-based; settings: 1-100 µM ceritinib; 1 µM eAMP
How it was run: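 PBMCs were isolated from buffy coats by density gradient. Cells (2×10^5) were pretreated with test compound (1, 10, 50, 100 µM) for 15 min at 37°C, then given 1 µM eATP (ATPase) or eAMP (AMPase) for 30 min at 37°C. Cells were removed and supernatants 10 kDa-filtered. Etheno-nucleotides were quantified by reversed-phase C8 HPLC (phosphate pH 6.0/methanol gradient; fluorescence 230/410 nm) against standards; singlets, n=2–3.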

Soluble CD73 = target: T2, Soluble CD73 (Homo sapiens, UniProt P21589); experiment: CD73 assay with [2,8-3H]AMP; format: biochemical
T2 sequence (P21589 27-549 limits assumed): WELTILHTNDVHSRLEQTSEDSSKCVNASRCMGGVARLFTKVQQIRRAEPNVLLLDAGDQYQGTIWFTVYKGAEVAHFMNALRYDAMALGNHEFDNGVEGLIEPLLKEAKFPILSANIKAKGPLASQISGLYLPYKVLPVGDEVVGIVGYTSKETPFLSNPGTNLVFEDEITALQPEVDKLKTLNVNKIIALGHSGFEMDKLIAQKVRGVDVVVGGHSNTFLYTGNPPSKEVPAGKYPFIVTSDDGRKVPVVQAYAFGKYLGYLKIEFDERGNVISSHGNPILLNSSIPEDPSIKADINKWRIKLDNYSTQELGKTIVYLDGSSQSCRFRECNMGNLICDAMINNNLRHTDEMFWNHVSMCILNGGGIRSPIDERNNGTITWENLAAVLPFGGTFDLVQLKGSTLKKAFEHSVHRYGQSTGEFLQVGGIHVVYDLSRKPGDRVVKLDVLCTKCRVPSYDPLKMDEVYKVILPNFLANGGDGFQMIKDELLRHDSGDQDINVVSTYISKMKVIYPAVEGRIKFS
How it was run: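 A dilution series of test compound was incubated with soluble human CD73 (0.09 µg/mL) and 5.0 µM [2,8-3H]AMP in 25 mM Tris, 140 mM NaCl, 25 mM NaH2PO4, pH 7.4. Incubation ran 25 min at 37°C with shaking. Cold LaCl3/sodium acetate buffer (pH 4.0) precipitated phosphate and unconverted AMP over 30 min on ice. Samples were filtered through GF/B filters and the filtrate collected.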

NPP1 = target: T3, NPP1 (Homo sapiens, UniProt P22413); experiment: NPP1 assay; format: biochemical
T3 sequence (P22413 98-925 limits assumed): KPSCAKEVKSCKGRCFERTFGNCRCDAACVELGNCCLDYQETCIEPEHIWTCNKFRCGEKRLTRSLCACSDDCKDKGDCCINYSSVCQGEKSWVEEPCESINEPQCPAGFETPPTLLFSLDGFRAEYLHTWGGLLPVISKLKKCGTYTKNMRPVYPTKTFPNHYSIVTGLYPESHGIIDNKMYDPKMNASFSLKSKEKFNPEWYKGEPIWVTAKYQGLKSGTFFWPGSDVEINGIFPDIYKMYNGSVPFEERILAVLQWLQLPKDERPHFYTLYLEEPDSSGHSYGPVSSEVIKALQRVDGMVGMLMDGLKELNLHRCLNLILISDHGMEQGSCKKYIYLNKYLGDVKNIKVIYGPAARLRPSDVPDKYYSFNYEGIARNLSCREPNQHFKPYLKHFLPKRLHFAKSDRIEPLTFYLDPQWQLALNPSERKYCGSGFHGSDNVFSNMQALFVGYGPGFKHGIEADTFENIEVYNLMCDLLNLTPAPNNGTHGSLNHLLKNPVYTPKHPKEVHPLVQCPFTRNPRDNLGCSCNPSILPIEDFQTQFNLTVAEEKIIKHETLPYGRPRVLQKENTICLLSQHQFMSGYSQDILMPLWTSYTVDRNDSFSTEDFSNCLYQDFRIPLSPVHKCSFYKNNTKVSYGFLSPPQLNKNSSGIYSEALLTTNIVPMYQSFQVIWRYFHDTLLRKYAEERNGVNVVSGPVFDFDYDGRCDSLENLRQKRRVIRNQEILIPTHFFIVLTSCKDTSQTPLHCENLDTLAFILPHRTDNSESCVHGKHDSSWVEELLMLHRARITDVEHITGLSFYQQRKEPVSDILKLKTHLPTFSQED
How it was run: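 Crude soluble NPP1 (800 ng, Sf9-expressed) was incubated with 50 µM test compound, 2% DMSO and 300 µM ATP. Buffer: 10 mM CHES, pH 9.0, 2 mM CaCl2, 1 mM MgCl2; 30 min at 37°C with shaking. The reaction was stopped by 5 min at 90°C, then cooled on ice. Product AMP was quantified by capillary electrophoresis.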

[1] = ref 61 62; cited from earlier work
[2] = stated without method or reference; cited from earlier work
[3] = cited from earlier work
[4] = read-out: % inhibition at 50 µM

In the case of `Cc1cc(Nc2ncc(Cl)c(Nc3ccccc3S(=O)(=O)C(C)C)n2)c(OC(C)C)cc1C1CCNCC1` [ceritinib, Ceritinib], the IC50 (NTPDase3) is reported as 22.7 ± 4 µM, the “effect on hydrolysis of eAMP by PBMCs” value (human PBMCs) is reported as “only a minor effect” and the IC50 (Soluble CD73) is reported as > 50 µM. The inhibition at 50 µM (Soluble CD73; [4]) was 33%, the IC50 (NPP1) was > 50 µM and the inhibition at 50 µM (NPP1; [4]) was 8%. For the same molecule, the brain permeation [1] was “some brain permeation”, the “pKb of the piperidine nitrogen” value [2] was ~10 and the “pharmacokinetics in mice versus humans” value [3] was “comparable pharmacokinetics”.
